According to ChEMBL document CHEMBL4020823, “Highly Selective, Potent, and Oral mTOR Inhibitor for Treatment of Cancer as Autophagy Inducer” (J Med Chem, 2018):
pIC50: −log10 of the molar value. Active and inactive are the calls of the source. No cut-off for these calls is given here.

Legend:
T47D [1] = test: Antitumor activity against human T47D cells xenografted in BALB/c nude mouse assessed as tumor weight at 60 mg/kg, po administered via gavage after 3 weeks (reference value: 1.23 g); format: functional
OVCAR-5 = test: Growth inhibition of human OVCAR5 cells after 72 hrs by CCK8 assay; format: functional, cell-based; conditions: OVCAR-5, 72 h
Method in brief: (§1)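 Cells were seeded at 2000–3000 per well and grown 24 h in serum-containing medium. They were then exposed to serially diluted compound for 72 h at 37 °C, 5% CO2. CCK8 reagent was added for 1–4 h and absorbance read at 450 nm. Inhibition = (AC − AS)/(AC − Ab) × 100%. IC50 is the average of at least three independent determinations.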

Mus musculus [2] = organism: Mus musculus; test: Inhibition of full length recombinant mouse PI3K p85alpha/p110alpha E545K mutant at 1 uM relative to control
Method in brief: (§2)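 Eurofins KinaseProfiler panel with compound at a single 1 μM concentration. ATP at the Km of each kinase. Result is % inhibition, mean of two independent experiments.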

HeLa [3] = test: Inhibition of mTORC1 in human HeLa cells assessed as reduction in S6 phosphorylation at Ser 240/244 residues at 0.5 to 1 uM by Western blot analysis; format: cell-based
Method in brief: (§3)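 Cells treated with the indicated concentrations, then whole-cell lysates immunoblotted. mTORC1 activity read as S6 and 4E-BP1 phosphorylation; mTORC2 activity read as AKT Ser473 phosphorylation. Blocking in 5% skim milk, primary antibodies at 4 °C overnight, peroxidase-conjugated secondary, ECL detection.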

Homo sapiens [4] = organism: Homo sapiens; test: Inhibition of mTORC2 in human T47D cells assessed as reduction in AKT phosphorylation at Ser473 residues at 0.25 to 0.5 uM by Western blot analysis; format: cell-based
Method in brief: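 Cells exposed to a range of compound concentrations; whole-cell lysates immunoblotted for phospho-AKT (Ser473) as the mTORC2 readout, alongside S6 and 4E-BP1 phosphorylation for mTORC1. Membranes blocked in 5% skim milk, primary antibodies overnight at 4 °C, peroxidase-conjugated anti-mouse or anti-rabbit IgG secondary, ECL detection. Rapamycin as comparator.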

[5] = AUC (0 to infinity) in Sprague-Dawley rat at 20 mg/kg, iv administered as single dose by HPLC analysis; format: ADME, organism-based; set-up: dose 20 mg/kg, time infinity, route intravenous; conditions: in vivo
Method in brief: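 Rats fasted overnight, then given one 20 mg/kg dose either iv or po. Blood was collected and centrifuged at once to obtain plasma. Plasma drug levels were measured by HPLC, and PK parameters were derived from the concentration-time data.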

HeLa [6] = test: Growth inhibition of human HeLa cells after 72 hrs by CCK8 assay; format: functional, cell-based; method in brief: as §1
Homo sapiens [7] = organism: Homo sapiens; test: Inhibition of mTORC1 in human MDA-MB-231 cells assessed as reduction in 4E-BP1 phosphorylation at Thr37/46 residues at 0.25 to 0.5 uM by Western blot analysis; format: cell-based; method in brief: as §3
Homo sapiens [8] = organism: Homo sapiens; test: Inhibition of mTORC1 in human MCF7 cells assessed as reduction in S6 phosphorylation at Ser 240/244 residues at 0.25 to 0.5 uM by Western blot analysis; format: cell-based; method in brief: as §3
ATR/ATRIP (Homo sapiens) = ATR/ATRIP (Homo sapiens) (UniProt Q13535+Q8WXE1); test: Inhibition of full length recombinant human ATR /ATRIP at 1 uM relative to control; format: protein-complex assay; method in brief: as §2
Chain of ATR/ATRIP (Homo sapiens) (Q13535 whole entry, looked up): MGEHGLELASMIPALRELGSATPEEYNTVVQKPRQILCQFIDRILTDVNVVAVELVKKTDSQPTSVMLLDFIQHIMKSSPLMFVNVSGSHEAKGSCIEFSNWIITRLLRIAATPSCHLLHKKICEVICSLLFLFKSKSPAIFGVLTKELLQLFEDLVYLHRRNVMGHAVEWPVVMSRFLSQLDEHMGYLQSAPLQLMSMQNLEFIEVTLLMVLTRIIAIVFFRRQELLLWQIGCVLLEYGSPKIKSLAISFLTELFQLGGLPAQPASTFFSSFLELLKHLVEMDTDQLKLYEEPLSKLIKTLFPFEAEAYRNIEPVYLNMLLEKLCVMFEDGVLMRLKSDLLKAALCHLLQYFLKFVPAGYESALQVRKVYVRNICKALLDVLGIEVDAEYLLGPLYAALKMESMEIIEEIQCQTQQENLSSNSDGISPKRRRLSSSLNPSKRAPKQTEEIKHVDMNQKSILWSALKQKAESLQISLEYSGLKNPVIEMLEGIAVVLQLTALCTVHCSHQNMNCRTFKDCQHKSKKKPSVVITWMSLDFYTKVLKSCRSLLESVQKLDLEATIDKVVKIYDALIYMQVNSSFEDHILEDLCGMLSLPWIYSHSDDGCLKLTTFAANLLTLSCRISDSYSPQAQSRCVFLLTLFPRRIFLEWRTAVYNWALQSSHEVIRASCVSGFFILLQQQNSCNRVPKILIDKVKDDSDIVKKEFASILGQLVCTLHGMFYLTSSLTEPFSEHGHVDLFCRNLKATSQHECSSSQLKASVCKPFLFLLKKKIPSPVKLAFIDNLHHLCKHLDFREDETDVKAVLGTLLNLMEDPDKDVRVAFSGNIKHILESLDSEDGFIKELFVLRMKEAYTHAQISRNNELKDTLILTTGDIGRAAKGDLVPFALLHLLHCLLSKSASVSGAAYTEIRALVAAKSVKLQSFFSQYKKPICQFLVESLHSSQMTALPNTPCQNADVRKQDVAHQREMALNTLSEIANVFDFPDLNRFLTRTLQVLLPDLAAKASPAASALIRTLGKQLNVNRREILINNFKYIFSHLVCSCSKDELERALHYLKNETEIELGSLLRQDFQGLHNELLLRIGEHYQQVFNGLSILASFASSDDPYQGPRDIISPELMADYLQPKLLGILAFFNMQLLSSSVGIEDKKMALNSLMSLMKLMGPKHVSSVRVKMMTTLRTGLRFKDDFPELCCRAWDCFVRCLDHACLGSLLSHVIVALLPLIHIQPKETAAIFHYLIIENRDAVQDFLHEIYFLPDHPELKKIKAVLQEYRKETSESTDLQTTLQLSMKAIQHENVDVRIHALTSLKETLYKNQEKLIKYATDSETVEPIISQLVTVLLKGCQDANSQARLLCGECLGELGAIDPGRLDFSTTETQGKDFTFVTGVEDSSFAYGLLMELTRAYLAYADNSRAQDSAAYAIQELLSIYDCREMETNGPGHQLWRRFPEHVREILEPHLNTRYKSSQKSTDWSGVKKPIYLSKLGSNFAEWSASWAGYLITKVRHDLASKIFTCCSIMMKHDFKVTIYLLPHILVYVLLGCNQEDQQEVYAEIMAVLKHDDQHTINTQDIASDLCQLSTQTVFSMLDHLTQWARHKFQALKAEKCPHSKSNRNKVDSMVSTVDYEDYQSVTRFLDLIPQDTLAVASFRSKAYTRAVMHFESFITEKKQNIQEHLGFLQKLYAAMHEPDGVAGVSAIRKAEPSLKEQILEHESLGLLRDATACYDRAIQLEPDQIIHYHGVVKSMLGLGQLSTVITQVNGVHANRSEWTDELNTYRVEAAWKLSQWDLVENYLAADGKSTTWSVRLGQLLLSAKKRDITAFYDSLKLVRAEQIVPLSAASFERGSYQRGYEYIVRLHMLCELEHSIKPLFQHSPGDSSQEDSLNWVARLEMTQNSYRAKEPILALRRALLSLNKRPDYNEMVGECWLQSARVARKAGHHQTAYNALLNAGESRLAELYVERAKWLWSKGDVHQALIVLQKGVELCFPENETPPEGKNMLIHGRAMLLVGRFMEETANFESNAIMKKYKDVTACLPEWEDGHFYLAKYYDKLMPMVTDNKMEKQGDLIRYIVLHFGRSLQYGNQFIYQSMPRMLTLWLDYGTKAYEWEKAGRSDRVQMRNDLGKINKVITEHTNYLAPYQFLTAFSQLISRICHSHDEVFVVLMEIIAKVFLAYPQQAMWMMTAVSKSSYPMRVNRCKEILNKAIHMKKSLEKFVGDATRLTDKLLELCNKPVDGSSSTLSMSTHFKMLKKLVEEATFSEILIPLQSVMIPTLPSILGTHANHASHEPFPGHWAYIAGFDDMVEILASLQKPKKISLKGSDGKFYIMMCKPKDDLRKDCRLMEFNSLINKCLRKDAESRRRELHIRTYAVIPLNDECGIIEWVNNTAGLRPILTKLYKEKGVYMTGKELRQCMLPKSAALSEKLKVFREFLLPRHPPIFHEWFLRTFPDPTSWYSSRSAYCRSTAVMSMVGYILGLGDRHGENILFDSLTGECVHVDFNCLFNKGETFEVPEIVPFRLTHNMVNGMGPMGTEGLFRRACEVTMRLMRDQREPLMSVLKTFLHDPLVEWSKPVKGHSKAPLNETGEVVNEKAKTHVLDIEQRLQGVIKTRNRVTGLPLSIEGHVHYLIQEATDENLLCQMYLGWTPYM
Chain of ATR/ATRIP (Homo sapiens) (Q8WXE1 whole entry, looked up): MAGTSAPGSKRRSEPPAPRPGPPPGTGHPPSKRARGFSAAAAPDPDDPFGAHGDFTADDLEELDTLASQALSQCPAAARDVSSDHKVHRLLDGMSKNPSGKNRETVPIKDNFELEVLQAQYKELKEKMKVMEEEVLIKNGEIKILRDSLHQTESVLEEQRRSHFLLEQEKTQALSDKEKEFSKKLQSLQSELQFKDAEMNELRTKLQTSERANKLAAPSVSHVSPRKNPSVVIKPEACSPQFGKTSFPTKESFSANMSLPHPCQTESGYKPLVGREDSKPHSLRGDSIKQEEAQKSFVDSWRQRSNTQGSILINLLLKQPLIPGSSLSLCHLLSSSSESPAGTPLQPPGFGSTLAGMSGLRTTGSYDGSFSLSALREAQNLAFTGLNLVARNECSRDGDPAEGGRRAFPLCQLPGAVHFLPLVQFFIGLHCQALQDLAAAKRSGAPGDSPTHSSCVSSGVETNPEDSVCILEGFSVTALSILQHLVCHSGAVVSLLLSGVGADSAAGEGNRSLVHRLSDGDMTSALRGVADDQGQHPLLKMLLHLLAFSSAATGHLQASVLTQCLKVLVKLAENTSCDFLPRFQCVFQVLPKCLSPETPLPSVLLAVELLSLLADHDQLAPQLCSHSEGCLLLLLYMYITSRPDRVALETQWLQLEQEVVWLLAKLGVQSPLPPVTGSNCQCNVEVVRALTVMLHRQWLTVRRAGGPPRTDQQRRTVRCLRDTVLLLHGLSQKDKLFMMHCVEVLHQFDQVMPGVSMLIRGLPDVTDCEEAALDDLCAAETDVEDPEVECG

Mus musculus [9] = organism: Mus musculus; test: Inhibition of full length recombinant mouse p85alpha/PI3K p110alpha H1047R mutant at 1 uM relative to control; method in brief: as §2
Mus musculus [10] = test: Down regulation of S6 phosphorylation at Ser240/244 residues in human T47D cells xenografted in BALB/c nude mouse administered via oral gavage after 3 weeks by hematoxylin and eosine staining based light microscopic assay; format: functional, cell-based
Method in brief: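 Tumours from the oral 3-week T-47D xenograft study were formalin-fixed, paraffin-embedded and cut into 5 μm sections. Sections were deparaffinized, rehydrated and incubated overnight at 4 °C with phospho-specific primary antibody at 1:100. Biotin secondary was applied for 1 h at room temperature, then ABC-peroxidase/DAB with hematoxylin counterstain. Sections were viewed by light microscopy.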

Homo sapiens [11] = organism: Homo sapiens; test: Inhibition of full length recombinant human PI3K p110alpha/p65alpha at 1 uM relative to control; method in brief: as §2
Homo sapiens [12] = organism: Homo sapiens; test: Inhibition of mTORC1 in human MDA-MB-231 cells assessed as reduction in S6 phosphorylation at Ser 240/244 residues at 0.25 to 0.5 uM by Western blot analysis; format: cell-based; method in brief: as §3
[13] = Protein binding in human plasma at 4 uM after 4 hrs by equilibrium dialysis method; format: ADME, cell-free; conditions: read-out: PPB (converted)
Method in brief: (§4)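 Plasma protein binding measured in rabbit and human plasma with compound at 4 μM over a 4 h period; result given as percent bound.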

[14] = Protein binding in rabbit plasma at 4 uM after 4 hrs by equilibrium dialysis method; format: ADME, cell-free, Oryctolagus cuniculus; conditions: read-out: PPB (converted); method in brief: as §4
Mus musculus [15] = organism: Mus musculus; test: Inhibition of full length recombinant mouse p85alpha/PI3K p110alpha E542K mutant at 1 uM relative to control; method in brief: as §2
Homo sapiens [16] = organism: Homo sapiens; test: Inhibition of mTORC1 in human SiHa cells assessed as reduction in S6 phosphorylation at Ser 240/244 residues at 0.25 to 0.5 uM by Western blot analysis; format: cell-based; method in brief: as §3
SiHa [17] = test: Growth inhibition of human SiHa cells after 72 hrs by CCK8 assay; format: functional, cell-based; method in brief: as §1
[18] = tested on: PI3-kinase p110-alpha/p85-alpha (Homo sapiens), P27986+P42336 [E545K]; test: Inhibition of full length recombinant human p85alpha/PI3K p110alpha E545K mutant at 1 uM relative to control; method in brief: as §2
[19] = target: PI3K p110 beta/p85 alpha (Mus musculus) (UniProt P26450+Q8BTI9); test: Inhibition of full length recombinant mouse PI3K p110beta/p85alpha at 1 uM relative to control; format: protein-complex assay; method in brief: as §2
T47D [20] = test: Antitumor activity against human T47D cells xenografted in BALB/c nude mouse assessed as decrease in tumor growth at 30 mg/kg, po administered via gavage after 3 weeks relative to control; format: functional; conditions: 504 h, read-out: TGI
[21] = MRT (0 to infinity) in Sprague-Dawley rat at 20 mg/kg, po administered as single dose by HPLC analysis; format: ADME, organism-based; conditions: in vivo
Method in brief: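 Rats fasted overnight, then given a single 20 mg/kg dose either iv or po. Blood collected and centrifuged immediately to obtain plasma. Plasma drug levels measured by HPLC, and pharmacokinetic parameters derived from both routes.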

MCF7 = test: Induction of autophagy in human MCF7 cells assessed as increase in LC3-2 puncta level after 48 hrs by immunofluorescence staining based microscopic analysis; format: functional, cell-based
MDA-MB-231 = test: Growth inhibition of human MDA-MB-231 cells after 72 hrs by CCK8 assay; format: functional, cell-based; conditions: MDA-MB-231, 72 h; method in brief: as §1
SiHa [22] = test: Induction of autophagy in human SiHa cells assessed as increase in LC3-2 level at 0.5 to 1 uM after 48 hrs by Western blot analysis; format: functional, cell-based
Method in brief: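 Cells treated with test agents at several concentrations for 2 days (48 h). LC3B-II detected by Western blot on lysates, with β-actin as internal control. Membranes blocked in 5% skim milk, primary antibodies at 4 °C overnight, peroxidase-conjugated anti-mouse or anti-rabbit IgG secondary, ECL detection.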

Homo sapiens [23] = organism: Homo sapiens; test: Inhibition of mTORC1 in human T47D cells assessed as reduction in 4E-BP1 phosphorylation at Thr37/46 residues at 0.25 to 0.5 uM by Western blot analysis; format: cell-based; method in brief: as §3

pIC50 (OVCAR-5): 5.55
inhibition (Mus musculus [2]): 9%
AUC(0-inf) [5]: 6560 ng·h/mL
pIC50 (HeLa [6]): 6.36
inhibition (ATR/ATRIP (Homo sapiens)): 24%
inhibition (Mus musculus [9]): 7%
inhibition (Homo sapiens [11]): 5%
fraction unbound at 4 h, 4 µM [13]: 0.36
fraction unbound at 4 h, 4 µM [14]: 0.399
inhibition (Mus musculus [15]): 10%
inhibition [18]: 13%
inhibition [19]: 5%
MRT inf [21]: 16.3 h
pIC50 (MDA-MB-231): 7.00
Structure (SMILES): N#CCN1CCC(n2c(=O)cnc3cnc4ccc(-c5ccc(N)nc5)cc4c32)CC1
Activity (T47D [1]): 0.194 g
inhibition (HeLa [3]): Active
inhibition (Homo sapiens [4]): Active
inhibition (Homo sapiens [7]): Active
inhibition (Homo sapiens [8]): Active
Activity (Mus musculus [10]): Dose-dependent effect
inhibition (Homo sapiens [12]): Active
inhibition (Homo sapiens [16]): Active
pIC50 (SiHa [17]): 6.96
inhibition in vivo at 30 mg/kg (T47D [20]): 75.6%
Activity (MCF7): Dose-dependent effect
Activity (SiHa [22]): Active
inhibition (Homo sapiens [23]): Active
